# In ChEMBL document CHEMBL1123456, “A novel class of conformationally restricted heterocyclic muscarinic agonists” (J Med Chem, 1986):
# System: not listed separately
# Test: Dissociation constant (pKa)
# Format: physicochemical
# How it was run: (§1)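 pKa values measured in water at 25 °C by a previously published method.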
row,SMILES,pKa
1,C=CCOc1noc2c1CNCC2.Cl,7.5
2,C/C=C/COc1noc2c1CNCC2.Cl,7.7
3,CC(C)COc1noc2c1CNCC2.Cl,7.7
4,Cl.c1ccc(COc2noc3c2CNCC3)cc1,7.5
5,C#CCOc1noc2c1CNCC2.Cl,7.6
6,C=C(Br)COc1noc2c1CNCC2.Cl,7.6
7,CCCOc1noc2c1CNCC2.Cl,7.6
8,CCCCOc1noc2c1CNCC2.Cl,7.6
9,CC#CCOc1noc2c1CNCC2.Cl,7.6
10,COC(=O)C1=CCCN(C)C1 [ARECOLINE],7.8
11,COC(=O)C1=CCCNC1 [NORARECOLINE],8.7

# Results, then the compound that gave them:
row,pKa,SMILES
1,6.6,CCOc1noc2c1CN(C)CC2.Cl
2,6.6,COc1noc2c1CN(C)CC2.Cl
3,7,CCN1CCc2onc(OC)c2C1.Cl
4,7.5,CC(C)Oc1noc2c1CNCC2.Cl
5,6.1,COc1noc2c1CN(Cc1ccccc1)CC2.Cl

# System: not listed separately
# Test: pKa value is determined
# Format: physicochemical
# How it was run: as §1
row,pKa,SMILES
1,7.5,COc1noc2c1CNCC2.Cl
2,7.6,CCOc1noc2c1CNCC2.Cl

# Biological target: Muscarinic acetylcholine receptor
# Test: Inhibition of binding of radioactive N-propylbenzilycholine mustard ([3H]-PrBCM) to rat brain membranes
# Format: cell membranes, Membrane
row,SMILES,IC50 [µM]
1,C=CCOc1noc2c1CNCC2.Cl,9.6
2,C/C=C/COc1noc2c1CNCC2.Cl,14
3,CC(C)COc1noc2c1CNCC2.Cl,> 50
4,Cl.c1ccc(COc2noc3c2CNCC3)cc1,32
5,C#CCOc1noc2c1CNCC2.Cl,5.8
6,C=C(Br)COc1noc2c1CNCC2.Cl,13
7,CCCOc1noc2c1CNCC2.Cl,10
8,CCCCOc1noc2c1CNCC2.Cl,15
9,CC#CCOc1noc2c1CNCC2.Cl,5.2
10,COC(=O)C1=CCCNC1 [NORARECOLINE],30

# Results, then the compound that gave them:
row,IC50 [µM],SMILES
1,2.4,CCOc1noc2c1CN(C)CC2.Cl
2,27,COc1noc2c1CN(C)CC2.Cl
3,45,COc1noc2c1CNCC2.Cl
4,15,CCN1CCc2onc(OC)c2C1.Cl
5,6,CCOc1noc2c1CNCC2.Cl
6,3.5,CC(C)Oc1noc2c1CNCC2.Cl
7,> 50,COc1noc2c1CN(Cc1ccccc1)CC2.Cl

# Biological target: Muscarinic acetylcholine receptor
# Test: In vitro antagonistic activity against peripheral Muscarinic acetylcholine receptor in guinea pig ileum as inhibition of acetylcholine induced muscle contraction
# Format: functional, tissue-based
# How it was run: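 Guinea pigs were killed by a blow to the head and exsanguinated. A 30 mm ileum segment was held isotonically in Tyrode solution at 37 °C in an organ bath. IC50 was obtained by log probit analysis.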
row,SMILES,IC50 [µM]
1,C/C=C/COc1noc2c1CNCC2.Cl,> 50
2,CC(C)COc1noc2c1CNCC2.Cl,49
3,Cl.c1ccc(COc2noc3c2CNCC3)cc1,48
4,C=C(Br)COc1noc2c1CNCC2.Cl,22
5,CCCOc1noc2c1CNCC2.Cl,35
6,CCCCOc1noc2c1CNCC2.Cl,> 50

# Now from value to compound:
row,IC50 [µM],SMILES
1,11,CC(C)Oc1noc2c1CNCC2.Cl
2,> 50,COc1noc2c1CN(Cc1ccccc1)CC2.Cl
